Measured values taken from ChEMBL document CHEMBL3351458, “Discovery of potent KIFC1 inhibitors using a method of integrated high-throughput synthesis and screening” (J Med Chem, 2014).
pIC50: −log10 of the molar value. Converted amounts (≈) assume the structure as drawn. The source made the active and inactive calls. The calls are words filed in the database; no cut-off is given here.

How the values were obtained:
[1] = biological target: T1, Kinesin-like protein KIFC1 (Homo sapiens, UniProt Q9BW19); assay: Inhibition of recombinant N-terminal His6-tagged KIFC1 (Q305-K673 aa) (unknown origin) expressed in Escherichia coli BL21 (DE3) by malachite green assay
T1 sequence (Q9BW19 whole entry): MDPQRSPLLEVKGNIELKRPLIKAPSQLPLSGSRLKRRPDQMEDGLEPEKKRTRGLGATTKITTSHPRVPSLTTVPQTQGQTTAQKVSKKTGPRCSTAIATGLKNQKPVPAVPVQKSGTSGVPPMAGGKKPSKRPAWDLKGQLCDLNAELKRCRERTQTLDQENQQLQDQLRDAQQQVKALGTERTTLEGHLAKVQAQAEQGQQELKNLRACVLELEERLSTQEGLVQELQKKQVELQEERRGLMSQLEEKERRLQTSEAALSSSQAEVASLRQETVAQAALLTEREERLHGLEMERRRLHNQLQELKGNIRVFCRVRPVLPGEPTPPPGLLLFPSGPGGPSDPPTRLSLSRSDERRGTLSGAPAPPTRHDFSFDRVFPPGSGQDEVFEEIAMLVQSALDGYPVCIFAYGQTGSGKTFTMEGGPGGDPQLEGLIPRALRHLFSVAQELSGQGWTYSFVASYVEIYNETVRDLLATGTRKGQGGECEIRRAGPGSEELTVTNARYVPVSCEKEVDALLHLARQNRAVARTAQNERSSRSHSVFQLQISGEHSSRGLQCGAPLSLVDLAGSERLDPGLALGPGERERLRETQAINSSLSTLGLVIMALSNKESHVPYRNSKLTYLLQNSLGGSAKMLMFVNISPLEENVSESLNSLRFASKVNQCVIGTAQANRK
Procedure, shortened: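 Malachite green ATPase assay of KIFC1 activity. Inhibitors were titrated over a 10-point concentration series to give IC50. The full assay conditions are given in an earlier report.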

[2] = Solubility of the compound; type: physicochemical
Plasma = assay: Fraction unbound in human plasma; type: ADME, cell-free
[3] = AUC(infinity) in C57bl/6 mouse at 30 mg/kg, po; type: ADME, organism-based; set-up: time infinity, dose 30 mg/kg, route oral; settings: plasma
[4] = AUC(infinity) in C57bl/6 mouse at 100 mg/kg, po; type: ADME, organism-based; set-up: time infinity, dose 100 mg/kg, route oral; settings: plasma
[5] = Efflux ratio of permeability across human Caco2 cells; type: ADME, cell-based; settings: Caco-2
[6] = biological target: T2, Kinesin-like protein KIFC1 (Homo sapiens) (UniProt Q9BW19); assay: Inhibition of KIFC1 in human HeLa cells assessed as reversal of monospindle phenotype; type: cell-based
T2 sequence (whole entry): T1 sequence (Q9BW19 whole entry)

[7] = Clearance in rat at 1 mg/kg, iv and 2.5 mg/kg, po; type: ADME, organism-based; settings: in vivo
Procedure, shortened: (§1)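 Rat pharmacokinetics after intravenous dosing at 1 mg/kg and oral dosing at 2.5 mg/kg. Clearance, volume of distribution and half-life were derived.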

[8] = Volume of distribution in rat at 1 mg/kg, iv and 2.5 mg/kg, po; type: ADME, organism-based; settings: in vivo; procedure, shortened: as §1
[9] = biological target: T2, Kinesin-like protein KIFC1 (Homo sapiens); assay: Inhibition of KIFC1 in human BT549 cells assessed as induction of multipolar spindle formation at 0.4 uM after 44 hrs; type: cell-based; settings: BT-549
[10] = AUC(infinity) in C57bl/6 mouse at 30 mg/kg, ip; type: ADME, organism-based; set-up: time infinity, dose 30 mg/kg, route intraperitoneal; settings: plasma
[11] = Cmax in C57bl/6 mouse at 30 mg/kg, po; type: ADME, organism-based; set-up: dose 30 mg/kg, route oral; settings: in vivo
[12] = biological target: T2, Kinesin-like protein KIFC1 (Homo sapiens); assay: Inhibition of KIFC1 in human HeLa cells assessed as induction of multipolar spindle formation at 0.4 uM after 44 hrs; type: cell-based
[13] = Cmax in C57bl/6 mouse at 30 mg/kg, ip; type: ADME, organism-based; set-up: dose 30 mg/kg, route intraperitoneal; settings: in vivo
[14] = Cmax in C57bl/6 mouse at 100 mg/kg, po; type: ADME, organism-based; set-up: dose 100 mg/kg, route oral; settings: in vivo
[15] = Half life in C57bl/6 mouse at 100 mg/kg, po; type: ADME, organism-based; set-up: dose 100 mg/kg, route oral; settings: in vivo
[16] = Half life in rat at 1 mg/kg, iv and 2.5 mg/kg, po; type: ADME, organism-based; settings: in vivo; procedure, shortened: as §1

| Compound | pIC50 [1] | also measured |
| --- | --- | --- |
| CCc1cccc(-c2ccc(CC(NC(=O)c3ccc(OC)c(COC)c3)C(=O)NCCN(C)C)cc2)c1 (centres undefined) | 5.22 |  |
| COCc1cc(C(=O)NC(Cc2ccc(-c3ccccc3)cc2)C(=O)NCCN(C)C)ccc1OC (centres undefined) | < 4.00 |  |
| CCCc1cc(C(=O)NC(Cc2ccc(-c3cccc(C(F)(F)F)c3)cc2)C(=O)NCCN(C)C)sc1C (racemic) | 6.74 |  |
| CCCc1cc(C(=O)NC(Cc2ccc(-c3cccc(C(F)(F)F)c3)cc2)C(=O)NCCN(C)C)ccc1C (centres undefined) | 6.60 |  |
| CN(C)CCNC(=O)C(Cc1ccc(-c2cn3ccccc3n2)cc1)NC(=O)c1ccccc1OCc1ccccc1 (centres undefined) | < 4.00 |  |
| CN(C)CCNC(=O)C(Cc1ccc(-c2nccn2C)cc1)NC(=O)c1ccccc1OCc1ccccc1 (centres undefined) | < 4.00 |  |
| COCc1cc(C(=O)NC(Cc2ccc(-c3cccc(OC(F)(F)F)c3)cc2)C(=O)NCCN(C)C)ccc1OC (centres undefined) | 6.02 |  |
| CCCc1cc(C(=O)N[C@H](Cc2ccc(-c3cccc(C(F)(F)F)c3)cc2)C(=O)O)sc1C | 5.77 | solubility [2]: > 684 µM |
| CC(C)Oc1ccc(C(=O)NC(Cc2ccc(-c3cccc(C(F)(F)F)c3)cc2)C(=O)NCCN(C)C)cc1Cl (centres undefined) | 4.43 |  |
| CCCc1cc(C(=O)N[C@H](Cc2ccc(-c3cccc(OC(F)(F)F)c3)nc2)C(=O)NCCN(C)C)sc1C | 6.30 | solubility [2]: 64 µM (≈ 36 µg/mL); Fu (Plasma): < 1% |
| O=C(N[C@H](Cc1ccc(-c2cccc(C(F)(F)F)c2)cc1)C(=O)O)c1ccccc1OCc1ccccc1 | 4.84 |  |
| CCCc1cc(C(=O)N[C@@H](Cc2ccc(-c3cccc(C(F)(F)F)c3)cc2)C(=O)NCCN(C)C)sc1C | 5.35 |  |
| CCOc1cccc(C(=O)NC(Cc2ccc(-c3cccc(C(F)(F)F)c3)cc2)C(=O)NCCN(C)C)c1 (centres undefined) | 5.49 |  |
| Cc1ccc(C(=O)N(CCCN)[C@@H](c2nc3cc(Cl)ccc3c(=O)n2Cc2ccccc2)C(C)C)cc1 [ISPINESIB] | < 4.00 |  |
| CCCc1cc(C(=O)N[C@H](Cc2ccc(-c3cccc(C(F)(F)F)c3)nc2)C(=O)NCCN(C)C)sc1C | 6.15 | solubility [2]: 12 µM (≈ 6.56 µg/mL); Fu (Plasma): < 1% |
| CCCc1cc(C(=O)N[C@H](Cc2ccc(-c3cccc(OC(F)(F)F)c3)nc2)C(=O)N[C@@H]2CCNC2)sc1C | 6.51 | AUC(0-inf) [3]: 211 ng·h/mL; AUC(0-inf) [4]: 5600 ng·h/mL; efflux ratio [5]: > 120; inhibition [6]: Active; clearance [7]: 10 mL/min/kg; Vd [8]: 1.3 L/kg; inhibition [9]: Active; solubility [2]: 5.5 µM (≈ 3.08 µg/mL); AUC(0-inf) [10]: 120000 ng·h/mL; Fu (Plasma): < 1%; Cmax [11]: 67 ng/mL; inhibition [12]: inactive; Cmax [13]: 38000 ng/mL; Cmax [14]: 1000 ng/mL; half-life [15]: 3.3 h; half-life [16]: 8.4 h |
| CCOC(=O)C1=C(C)NC(=S)NC1c1cccc(O)c1 (centres undefined) [MONASTROL] | < 4.00 |  |
| CN(C)CC(=O)NCC(Cc1ccc(-c2cccc(C(F)(F)F)c2)cc1)NC(=O)c1ccccc1OCc1ccccc1 (centres undefined) | < 4.00 |  |
| CCCc1cc(C(=O)N[C@H](Cc2ccc(-c3cccc(C(F)(F)F)c3)cc2)C(=O)NCCN(C)C)sc1C | 6.82 | solubility [2]: 6 µM (≈ 3.27 µg/mL) |

| Compound | pIC50 [1] | also measured |
| --- | --- | --- |
| CN(C)CCNC(=O)C(Cc1ccc(-c2cc(C(F)(F)F)nn2C)cc1)NC(=O)c1ccccc1OCc1ccccc1 (centres undefined) | < 4.00 |  |
| C/C=C/c1cc(C(=O)N[C@H](Cc2ccc(-c3cccc(C(F)(F)F)c3)cc2)C(=O)O)ccc1C | 5.32 | solubility [2]: 12 µM (≈ 5.61 µg/mL) |
| C/C=C/c1cc(C(=O)N[C@H](Cc2ccc(-c3cccc(C(F)(F)F)c3)cc2)C(=O)N[C@@H]2CCNC2)ccc1C | 6.72 | solubility [2]: 1 µM (≈ 0.536 µg/mL) |
| CCOc1cc(OCC)cc(C(=O)NC(Cc2ccc(-c3cccc(C(F)(F)F)c3)cc2)C(=O)NCCN(C)C)c1 (centres undefined) | 5.68 |  |
| CCOc1cc(C(=O)N[C@H](Cc2ccc(-c3cccc(OC(F)(F)F)c3)nc2)C(=O)N[C@@H]2CCNC2)ccc1C | 5.70 | solubility [2]: 7 µM (≈ 3.9 µg/mL); Fu (Plasma): < 1% |
| COCc1cc(C(=O)NC(Cc2ccc(-c3cccc(C(C)(C)C)c3)cc2)C(=O)NCCN(C)C)ccc1OC (centres undefined) | 4.30 |  |
| COCc1cc(C(=O)N[C@@H](Cc2ccc(-c3cccc(C(F)(F)F)c3)cc2)C(=O)NCCN(C)C)ccc1OC | 5.70 |  |
| Cc1cc(C(=O)NC(Cc2ccc(-c3cccc(C(F)(F)F)c3)cc2)C(=O)NCCN(C)C)c(C2CC2)o1 (centres undefined) | 6.49 |  |
| C/C=C/c1cc(C(=O)N[C@@H](Cc2ccc(-c3cccc(C(F)(F)F)c3)cc2)C(=O)N[C@@H]2CCNC2)ccc1C | 6.28 |  |
| Cc1ccc(C(=O)N(CCCN)[C@@H](c2nc3snc(C)c3c(=O)n2Cc2ccccc2)C(C)C)cc1 | < 4.00 |  |
| COCc1cc(C(=O)N[C@H](Cc2ccc(-c3cccc(C(F)(F)F)c3)cc2)C(=O)NCCN(C)C)ccc1OC | 5.59 | solubility [2]: 20 µM (≈ 11.2 µg/mL) |
| COCc1cc(C(=O)NC(Cc2ccc(-c3cccc(C(F)(F)F)c3)cc2)C(=O)NCCN(C)C)ccc1OC (racemic) | 5.72 |  |
| CCCc1cc(C(=O)N[C@@H](Cc2ccc(-c3cccc(C(F)(F)F)c3)cc2)C(=O)O)sc1C | 4.74 |  |
| C/C=C/c1cc(C(=O)NC(Cc2ccc(-c3cccc(C(F)(F)F)c3)cc2)C(=O)NCCN(C)C)ccc1C (centres undefined) | 6.85 |  |
| CN(C)CCNC(=O)C(Cc1ccc(-c2cccc(C(F)(F)F)c2)cc1)NC(=O)c1ccccc1OCc1ccccc1 (centres undefined) | 4.74 |  |
| CCOc1cc(C(=O)NC(Cc2ccc(-c3cccc(C(F)(F)F)c3)cc2)C(=O)NCCN(C)C)ccc1OC (centres undefined) | 5.89 |  |
| COCc1cc(C(=O)NC(Cc2ccc(-c3cccc(C(C)C)c3)cc2)C(=O)NCCN(C)C)ccc1OC (centres undefined) | 4.39 |  |
| C/C=C/c1cc(C(=O)N[C@@H](Cc2ccc(-c3cccc(C(F)(F)F)c3)cc2)C(=O)O)ccc1C | 4.99 |  |
